Test results as given in article PMC3944088 (ACS chemical biology, 2013).

Legend:
[1] = system: panel of 24 KRAS-mutant and wild-type lung cancer cell lines; assay: Cell viability screen across a panel of 24 lung cancer cell lines; assay type: cell-based; details: 0.5 and 2.5 μM
Procedure, shortened: (§1)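 Viability read by ATP-based luminescence (CellTiter-Glo) after exposure of lung cancer cell lines to the test compound. For the GSK3 comparison in A549 cells, the known pan-GSK3 inhibitors BIO and LiCl were run alongside. Enantiomers were compared in A549 and H1648 cells.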

[2] = system: A549, H23 and H1648 NSCLC cell lines; assay: Dose-response inhibition of cellular viability in NSCLC cell lines; assay type: cell-based; details: for activity in inhibition of cellular viability (dose-response): A549, H23, H1648 NSCLC cell lines
Procedure, shortened: as §1

A549 NSCLC cells = assay: Cell viability of A549 NSCLC cells with GSK3 inhibitors; assay type: cell-based
Procedure, shortened: as §1

c-MET [3] = target: T1, c-MET (Homo sapiens, UniProt P08581); assay: c-MET autophosphorylation in A549 cells; assay type: cell-based; details: 30 minute treatment, 250 nM for crizotinib, PHA-665752, PF-04217903
T1 sequence (P08581 25-1390): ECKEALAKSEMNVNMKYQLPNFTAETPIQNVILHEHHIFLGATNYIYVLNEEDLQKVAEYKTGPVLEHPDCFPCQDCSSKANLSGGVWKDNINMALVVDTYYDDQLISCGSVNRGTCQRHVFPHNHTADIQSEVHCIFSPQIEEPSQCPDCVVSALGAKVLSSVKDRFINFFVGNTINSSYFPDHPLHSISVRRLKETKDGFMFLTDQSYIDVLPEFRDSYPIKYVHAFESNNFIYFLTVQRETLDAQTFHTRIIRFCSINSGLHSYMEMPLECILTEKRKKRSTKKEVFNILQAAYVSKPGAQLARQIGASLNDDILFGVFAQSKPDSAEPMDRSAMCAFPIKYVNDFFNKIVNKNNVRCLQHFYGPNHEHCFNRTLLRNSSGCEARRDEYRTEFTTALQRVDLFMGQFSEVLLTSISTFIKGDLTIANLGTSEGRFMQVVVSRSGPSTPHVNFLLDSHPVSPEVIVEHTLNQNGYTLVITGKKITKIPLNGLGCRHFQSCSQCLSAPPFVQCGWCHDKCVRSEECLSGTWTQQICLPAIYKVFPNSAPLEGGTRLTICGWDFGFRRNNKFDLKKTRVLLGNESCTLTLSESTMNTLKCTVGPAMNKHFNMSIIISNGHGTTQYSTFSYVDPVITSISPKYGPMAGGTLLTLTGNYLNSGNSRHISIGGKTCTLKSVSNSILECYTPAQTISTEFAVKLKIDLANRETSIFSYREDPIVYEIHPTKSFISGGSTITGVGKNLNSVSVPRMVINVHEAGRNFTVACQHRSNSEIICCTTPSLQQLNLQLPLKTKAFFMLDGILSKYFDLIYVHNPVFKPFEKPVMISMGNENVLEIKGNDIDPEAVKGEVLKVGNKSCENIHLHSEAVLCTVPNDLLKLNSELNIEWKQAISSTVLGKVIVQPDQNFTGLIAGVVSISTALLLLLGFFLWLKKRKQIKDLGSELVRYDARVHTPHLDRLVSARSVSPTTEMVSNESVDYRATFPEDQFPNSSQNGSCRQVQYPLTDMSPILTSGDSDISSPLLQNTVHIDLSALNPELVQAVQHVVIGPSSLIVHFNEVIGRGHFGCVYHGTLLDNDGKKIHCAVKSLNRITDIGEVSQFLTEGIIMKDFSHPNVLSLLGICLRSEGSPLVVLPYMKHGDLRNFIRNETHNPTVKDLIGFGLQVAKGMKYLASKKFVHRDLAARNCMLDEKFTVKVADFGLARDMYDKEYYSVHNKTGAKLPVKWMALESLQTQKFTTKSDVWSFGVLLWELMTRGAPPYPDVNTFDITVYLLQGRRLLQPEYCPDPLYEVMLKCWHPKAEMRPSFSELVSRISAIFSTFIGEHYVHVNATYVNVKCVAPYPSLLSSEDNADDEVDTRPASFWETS

c-MET [4] = target: T1, c-MET; details: reported ref 8, 17; cited from earlier work
GSK3α = GSK3α (Homo sapiens, UniProt P49840); assay: In vitro kinase inhibition assay GSK3α; assay type: biochemical; details: Millipore and Reaction Biology platforms
GSK3α, sequence (P49840 whole entry): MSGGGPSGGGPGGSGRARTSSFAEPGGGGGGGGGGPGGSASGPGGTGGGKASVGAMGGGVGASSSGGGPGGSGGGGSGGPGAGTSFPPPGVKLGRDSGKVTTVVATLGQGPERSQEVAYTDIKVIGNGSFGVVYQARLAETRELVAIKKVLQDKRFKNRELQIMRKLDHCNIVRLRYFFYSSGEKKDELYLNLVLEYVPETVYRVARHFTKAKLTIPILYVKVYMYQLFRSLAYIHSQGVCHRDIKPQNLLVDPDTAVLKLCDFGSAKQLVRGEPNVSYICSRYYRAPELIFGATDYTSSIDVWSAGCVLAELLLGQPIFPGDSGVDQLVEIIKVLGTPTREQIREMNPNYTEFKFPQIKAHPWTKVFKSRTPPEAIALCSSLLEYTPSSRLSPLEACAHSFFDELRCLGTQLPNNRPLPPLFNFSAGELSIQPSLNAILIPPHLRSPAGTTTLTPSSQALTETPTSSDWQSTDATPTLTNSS

GSK3β = GSK3β (Homo sapiens, UniProt P49841); assay: In vitro kinase inhibition assay GSK3β; assay type: biochemical; details: Millipore and Reaction Biology platforms
GSK3β, sequence (P49841 whole entry): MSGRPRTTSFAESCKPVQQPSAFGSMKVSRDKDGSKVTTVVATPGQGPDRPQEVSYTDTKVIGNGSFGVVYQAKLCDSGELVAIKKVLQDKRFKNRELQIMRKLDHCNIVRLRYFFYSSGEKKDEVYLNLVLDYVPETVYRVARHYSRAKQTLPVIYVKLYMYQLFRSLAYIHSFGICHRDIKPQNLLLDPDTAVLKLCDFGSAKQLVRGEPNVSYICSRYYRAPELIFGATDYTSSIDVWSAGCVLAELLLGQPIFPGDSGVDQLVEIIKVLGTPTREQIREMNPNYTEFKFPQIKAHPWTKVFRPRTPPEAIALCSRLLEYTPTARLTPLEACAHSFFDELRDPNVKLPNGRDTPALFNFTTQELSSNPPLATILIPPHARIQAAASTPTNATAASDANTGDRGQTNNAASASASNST

A549 cells [5] = assay: Cell cycle analysis in A549 cells; assay type: cell-based
c-MET [6] = assay: Total c-MET levels in A549 cells; assay type: cell-based
Procedure, shortened: (§2)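 A549 cells were treated with the test compound or the reference pan-GSK3 inhibitor BIO (concentrations in μM), then lysates were immunoblotted for PARP-1 cleavage and total c-MET. In parallel, GSK3α and GSK3β were knocked down by siRNA, each alone, both combined, or with one siRNA targeting both, against a non-targeting control. These cells were blotted 72 hours post-transfection.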

c-MET [7] = target: T1, c-MET; assay: In vitro kinase inhibition c-MET; assay type: biochemical
[8] = system: MV-4–11 and RS4;11 MLL-rearranged leukemia cells; assay: β-catenin stabilisation and cell cycle in MLL-rearranged leukemia cells; assay type: cell-based
[9] = system: RS4;11 MLL-rearranged leukemia cells; assay: Viability of RS4; assay type: cell-based; details: RS4;11 cells
[10] = system: MV-4–11 MLL-rearranged leukemia cells; assay: Viability of MV-4–11 MLL-rearranged leukemia cells; assay type: cell-based; details: MV-4–11 cells
A549 cells [11] = assay: Apoptosis by PARP-1 cleavage in A549 cells; assay type: cell-based
Procedure, shortened: as §2

β-catenin = assay: Total β-catenin levels in A549 cells; assay type: cell-based; details: A549 cells after treatment

In the case of `COc1cc2nccc(Oc3ccc(NC(=O)C4(C(=O)Nc5ccc(F)cc5)CC4)cc3)c2cc1OC` [cabozantinib], the “effect on cellular viability across lung cancer cell line panel” value [1] is reported as “no significant effects”.

In the case of `OCCn1cc(-c2cnc3nnn(Cc4ccc5ncccc5c4)c3n2)cn1` [PF-04217903], the “effect on cellular viability across lung cancer cell line panel” value [1] is reported as “no significant effects” and the “activity in inhibition of cellular viability (dose-response)” value [2] is reported as “no measurable”.

With `[Cl-].[Li+]` [LiCl] the “antiproliferative activity in A549 cells” value (A549 NSCLC cells) was “showed antiproliferative activity” and the “potency range of antiproliferative activity” value (A549 NSCLC cells) was “low millimolar activity”.

With `Cc1[nH]c(/C=C2\C(=O)Nc3ccc(S(=O)(=O)Cc4c(Cl)cccc4Cl)cc32)c(C)c1C(=O)N1CCC[C@@H]1CN1CCCC1` [PHA-665752] the “inhibition of c-MET autophosphorylation” value (c-MET [3]) was “effectively inhibited”.

In the case of `O=C1NC(=O)[C@H](c2cn3c4c(cccc24)CCC3)[C@H]1c1c[nH]c2ccccc12` [compound 7, (+)-3S,4S-tivantinib], the “activity against c-MET” value (c-MET [4]) is listed as “inactive”, the “IC50 for inhibition of GSK3α in vitro kinase activity” value (GSK3α) is listed as “significantly weaker inhibitor” and the “IC50 for inhibition of GSK3β in vitro kinase activity” value (GSK3β) is listed as “significantly weaker inhibitor”. For the same molecule, the “activity in (−)-tivantinib-sensitive cell lines (cellular viability)” value ([2]; A549 and H1648 cells, compared with (−)-tivantinib) was “substantially weaker activity”.

In the case of `C[C@@H](Oc1cc(-c2cnn(C3CCNCC3)c2)cnc1N)c1c(Cl)ccc(F)c1Cl` [crizotinib], the “effect on cellular viability across lung cancer cell line panel” value [1] is reported as “no significant effects” and the “activity in inhibition of cellular viability (dose-response)” value [2] is reported as “only weak activity”.

In the case of `O=C1NC(=O)[C@@H](c2cn3c4c(cccc24)CCC3)[C@@H]1c1c[nH]c2ccccc12` [tivantinib], the cell cycle effect (A549 cells [5]) is reported as “G2/M cell cycle arrest”, the “c-MET levels upon treatment” value (c-MET [6]) is reported as “decreased c-MET levels” and the “inhibition of c-MET (in vitro kinase)” value (c-MET [7]) is reported as “only weakly inhibited”. The cell cycle effect [8] was “induced G1 cell cycle arrest”, the β-catenin stabilisation [8] was “stabilized β-catenin” and the “effect on cellular viability across lung cancer cell line panel” value [1] was “inhibited the viability of the majority of these”. The inhibition of viability [9] was “potently inhibited viability”, the “IC50 for inhibition of GSK3α in vitro kinase activity” value (GSK3α) was “upper nanomolar range” and the “IC50 for inhibition of GSK3β in vitro kinase activity” value (GSK3β) was “upper nanomolar range”. The inhibition of viability [10] was “potently inhibited viability”, the IC50 ([2]; read-out: IC50 for inhibition of cellular viability) was about 500 nM and the “inhibition of c-MET autophosphorylation” value (c-MET [3]) was “essentially no effect”. The “apoptosis indicated by PARP-1 cleavage” value (A549 cells [11]) was “induce apoptosis” and the “total β-catenin levels” value (β-catenin) was “increase in total β-catenin levels”.

In the case of `O=C1Nc2cc(Br)ccc2/C1=C1/Nc2ccccc2/C1=N\O` [BIO], the “c-MET levels upon treatment” value (c-MET [6]) is reported as “decreased c-MET levels”, the “antiproliferative activity in A549 cells” value (A549 NSCLC cells) is reported as “showed antiproliferative activity” and the “apoptosis indicated by PARP-1 cleavage” value (A549 cells [11]) is reported as “able to induce apoptosis in A549 cells, albeit slightly delayed”.
